# Source: PubChem
# An excerpt weighted towards active compounds, which were near 2.1% of everything screened.
# SMARCA2 act: SMARCA2 function activation, primary screen; MG213 cells, MMTV-luciferase reporter, dexamethasone, overnight; activation, % at 9.1 µM; 370,000 compounds, 1% hits; in the data active means activation above about 7.8%;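 further: 0% = vehicle wells and 100% = reference activator wells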
# MC4R ag barr: activates human MC4R beta-arrestin recruitment. AID 540308. U2OS MC4R beta-arrestin complementation, luminescence; percent of melanotan II response, DMSO zero. P32245. 360,000 compounds, 0.98% hits. activation, % at 8.9 µM;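 active means activation above a per-plate cutoff, the mean activation of sample wells on that plate plus 3 SD, cut at about 8% in these data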
# Target sequence (P32245 whole entry, looked up): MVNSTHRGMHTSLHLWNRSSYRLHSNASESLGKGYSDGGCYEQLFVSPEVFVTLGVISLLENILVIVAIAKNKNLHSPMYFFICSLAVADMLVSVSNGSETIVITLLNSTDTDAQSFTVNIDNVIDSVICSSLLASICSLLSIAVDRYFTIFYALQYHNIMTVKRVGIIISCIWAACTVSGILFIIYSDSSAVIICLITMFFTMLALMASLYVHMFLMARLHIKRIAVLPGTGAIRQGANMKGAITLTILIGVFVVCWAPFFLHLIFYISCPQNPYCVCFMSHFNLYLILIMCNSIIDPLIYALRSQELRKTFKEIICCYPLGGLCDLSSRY
# MC4R antagonist: antagonists of human melanocortin 4 receptor (MC4R). inhibition, % at 6.5 µM. MC4R-expressing cells, MTII-stimulated cAMP, LANCE TR-FRET. P32245. 360,000 compounds, 0.48% hits;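 active means inhibition above its plate's cutoff, the mean of tested wells on that plate plus 3 SD, cut at about 29% in these data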;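 further: 0% = Melanotan II alone and 100% = Melanotan II plus saturating MCL0020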
#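 Material: human MC4R-expressing U2OS cells. Probe or stimulus: Melanotan II challenge. Dosing: 6.5 µM single dose. Times: 30-min compound, 1-h challenge, 1-h detection, room temperature. Technique: TR-FRET with Eu-cAMP and labeled anti-cAMP, 671 nm. Replication: singlicate.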
# CFTR F508del cor: correctors of CFTR F508del function in bronchial epithelial cells; CFBE cells, YFP halide quenching; stimulated with forskolin plus potentiator P3; % fluorescence drop versus neutral controls; activity (quench increase), % at 7.58 µM; 350,000 compounds, 0.36% hits;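 active means mean added fluorescence quench of at least 8% versus neutral control, with both replicates also reaching 8%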;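 further: cells transiently co-express mutant CFTR-F508del with the halide-sensitive YFP; corrector assay measuring rescue of mutant channel to the surface after 24 h compound exposure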
# Active calls of the source: *; / = no result shown; ! = a repeat was not active.
SMILES,SMARCA2 act,MC4R ag barr,MC4R antagonist,CFTR F508del cor
O=C(O)C[C@H]1C[C@@H]2c3cc(NC(=O)Nc4ccccc4)ccc3O[C@@H]2[C@H](CO)O1,/,/,/,-3
Cc1cc(=O)[nH]c(SCn2nnc3ccccc3c2=O)n1,1,0,1,/
CO[C@@H]1CN(C)C(=O)c2ccc(NC(=O)c3ccno3)cc2OC[C@H](C)N(C(=O)C2CCC2)C[C@@H]1C,/,/,/,2
Oc1ccc2ccccc2c1C=NNc1ccccn1,1,5,0,9.7*
CCCN1C[C@H](C)[C@H](OC)CN(C)C(=O)c2ccc(NC(=O)c3cnccn3)cc2OC[C@H]1C,/,/,/,-1
COc1cc(OC)cc(-c2cc3ccc(OC)cc3cn2)c1,7,1,-11,10*
CC1(C(=O)NCc2ccccc2)Cc2c(-c3ccc(C(N)=O)cc3)ccnc2O1 (configuration not stated),-3,0,-10,15*
Nc1ccn([C@H]2C[C@H](O)[C@@H](CO)O2)c(=O)n1,-4,0,6,8.0*!
Cc1ccc(S(=O)(=O)N2C[C@H]3[C@H]4C(=O)N(C)C(=O)[C@H]4CC(=O)[C@H]3[C@@H]2c2ccccc2F)cc1,-2,/,/,8.4*
CCc1ccc(Nc2nc(N)nc(CSc3nnnn3-c3ccccc3)n2)cc1,1,8.5*,-11,/
O=C(C[C@H]1CC[C@H]2[C@@H](COC[C@H](O)CN2C(=O)c2cccnc2)O1)NCc1ccccc1,/,/,/,-1
Cc1cc2oc(=O)cc(-c3ccccc3)c2c(C)c1-c1ccc(O)cc1,-4,6,12,9.2*
C[C@H](NC(=O)c1nc[nH]c1C(=O)N1CCN(C(=O)OC(C)(C)C)CC1)C(=O)OC(C)(C)C,-1,-1,11,2
COc1ccc(NC(=O)N(C)C[C@H]2Oc3ccc(NS(=O)(=O)c4ccc(C)cc4)cc3C(=O)N([C@H](C)CO)C[C@@H]2C)cc1,/,/,/,-1
CC(C)C[C@H](NC(=O)c1nc[nH]c1C(=O)N1CCN(C(=O)OC(C)(C)C)CC1)C(=O)OC(C)(C)C,0,-1,0,12*
Cc1ccc(-c2cc3nc4c(c(=O)n3[nH]2)CCCC4)cc1,6,1,1,/
COCC(=O)Nc1ccc2c(c1)[C@@H]1C[C@@H](CC(=O)NCc3cccc(F)c3)O[C@@H](CO)[C@@H]1O2,/,/,/,0
CO[C@@H]1CN(C)C(=O)c2cc(NC(=O)Nc3ccccc3)ccc2OC[C@H](C)N(C(=O)Nc2c(C)noc2C)C[C@@H]1C,/,/,/,1
C[C@@H]1CN([C@H](C)CO)S(=O)(=O)c2ccc(/C=C/c3ccccc3)cc2O[C@H]1CN(C)C(=O)NC1CCCCC1,/,/,/,9.6*
Nc1nc(Cl)nc2c1ncn2C1CC(O)C(CO)O1 (configuration not stated),0,0,-5,14*
COc1ccc([C@H]2CC(=O)C=C(c3ccc(OC)cc3OC)C2)cc1,-1,0,-16,11*
CC(=O)Nc1cccc(-c2ccnc3c2CC(C)(C(=O)NCc2cccs2)O3)c1 (configuration not stated),-6,-2,-31,9.9*
CCCNC(=O)C[C@@H]1C[C@H]2c3cc(NC(=O)Nc4ccc(F)cc4)ccc3O[C@H]2[C@@H](CO)O1,/,/,/,-1
Cc1ccc(S(=O)(=O)N[C@H]2CC[C@H](CCNC(=O)C3CCCCC3)O[C@H]2CO)cc1,/,/,/,1
COc1ccc(C#Cc2ccc3c(c2)[C@H]2[C@H](CCN2C(=O)CC2CC2)[C@H](CO)N3)cc1,/,/,/,0
SMILES,SMARCA2 act,MC4R ag barr,MC4R antagonist,CFTR F508del cor
COc1cccc(/C=N/NC(=O)CN(C2=NS(=O)(=O)c3ccccc32)c2ccccc2)c1,0,-1,2,/
O=C(CN(c1cccc([N+](=O)[O-])c1)S(=O)(=O)c1ccccc1)NCc1ccccc1,-1,0,16,1
C[C@@H]1CN([C@@H](C)CO)C(=O)c2cc(Br)cnc2O[C@H]1CN(C)Cc1ccccn1,/,/,/,0
Cc1ccc(NC(=O)c2ccc(Br)o2)c([N+](=O)[O-])c1,-5,-1,8,-3
COc1ccc(/C=N/Nc2nc(C)c([N+](=O)[O-])c(N(C)c3ccccc3)n2)cc1OC,0,20*,2,/
COc1ccc(CNC(=O)C[C@@H]2C[C@H]3c4cc(NS(C)(=O)=O)ccc4O[C@H]3[C@H](CO)O2)cc1,/,/,/,-3
